Data set [1] is described as follows: Inhibition of HCV NS5B polymerase. Further details: species or system Hepacivirus hominis. In short, it runs like this: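 N-terminally tagged full-length NS5B construct; IC50 values are the mean of duplicate measurements on two separate weighings.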
For another data set, the system named is Enterovirus C. Nature of the data set: Inhibition of poliovirus RNA-dependent RNA polymerase at 200 to 250 uM.
Data set [2] deals with Hepatitis C virus. The experiment in a line: Inhibition of subgenomic HCV RNA replication in Huh7 cells by cell-based replicon assay. The format is functional, organism-based, Hepacivirus hominis. The settings on record: Huh-7. In short, it runs like this: (§1)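 Subgenomic HCV RNA replicon in Huh-7 cells. Replicon RNA was quantified by RT-PCR and normalized to cellular GAPDH mRNA. EC50 runs were done in duplicate on two separate weighings.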

The next data set is filed under the species Bos taurus. The experiment in a line: Inhibition of calf thymus DNA-dependent RNA polymerase 2 at 200 to 250 uM.
Data set [3] is described as follows: Distribution coefficient, log D at pH 7.2. The format is physicochemical. Conditions: octanol/water. In short, it runs like this:
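Shake-flask partitioning between octanol and 100 mM phosphate buffer, pH 7.2; reported as log D(oct/buffer).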

The subject of data set [4] is Hepatitis C virus. The experiment in a line: Inhibition of subgenomic HCV RNA replication in Huh7 cells at 74 uM by cell-based replicon assay. The format is functional, Hepacivirus hominis. Conditions: Huh-7. In short, it runs like this: as §1
Data set [5] in a line: Solubility in phosphate buffer at pH 7.2. The format is physicochemical. In short, it runs like this:
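Solubility measured in phosphate buffer at pH 7.2.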

Data set [6] can be described thus: Cytotoxicity against Huh7 cells. The settings on record: human, huh-7. The format is cell-based.
In data set [7] the test system is Hepatitis C virus. The experiment in a line: Inhibition of subgenomic HCV RNA replication in Huh7 cells at 3.4 uM by cell-based replicon assay. The format is functional, Hepacivirus hominis. Conditions: Huh-7. In short, it runs like this: as §1

Calls of active or inactive are those of the source. The calls are words filed in the database; no cut-off is given here.

On to `CNc1nc([C@H](Cc2ccc(O)cc2)NC(=O)c2ccc3c(c2)nc(-c2ccoc2)n3C2CCCCC2)cs1`, for which the IC50 in data set [1] was found to be 2.8 µM. This compound also yielded an inhibition with Enterovirus C of less than 50%. In addition, a half-maximal response in the data set with Hepatitis C virus [2] (EC50) required 7.1 µM. Further, the result in the data set filed under Bos taurus was Active.
In data set [1], `O=C(N[C@@H](Cc1ccc(O)cc1)C(=O)NCc1ccccn1)c1ccc2c(c1)nc(-c1ccoc1)n2C1CCCCC1` showed an IC50 of 2.7 µM. In addition, the midpoint of the response in the data set on Hepatitis C virus [2], the EC50, lay at 10 µM.
Consider `O=C(N[C@@H](Cc1ccc(O)cc1)C(=O)NCc1cccnc1)c1ccc2c(c1)nc(-c1ccoc1)n2C1CCCCC1`, for which the concentration for half-maximal inhibition (IC50) in [1] was found to be 2.6 µM. In the data set on Hepatitis C virus [2], it took 16 µM to reach a half-maximal effect (EC50).
The compound `CC(=O)Nc1nc([C@H](Cc2ccc(O)cc2)NC(=O)c2ccc3c(c2)nc(-c2ccoc2)n3C2CCCCC2)cs1` yielded an IC50 in [1] of 4.8 µM. For the same compound, the inhibition in the data set on Enterovirus C was less than 50%. This compound also registered a concentration giving a half-maximal response (EC50) in the data set on Hepatitis C virus [2] of 2.4 µM. Moreover, in the data set listed under Bos taurus, the outcome was Active.
Take `O=C(N[C@@H](Cc1ccc(O)cc1)C(=O)Nc1cccnc1)c1ccc2c(c1)nc(-c1ccoc1)n2C1CCCCC1`: it took 3 µM to reach half-maximal inhibition in [1] (IC50). In the data set with Hepatitis C virus [2], the EC50 was determined as 6 µM.
The compound `CN1CCN(C(=O)[C@H](Cc2ccc(O)cc2)NC(=O)c2ccc3c(c2)nc(-c2ccoc2)n3C2CCCCC2)CC1` displayed an IC50 in data set [1] of 11 µM. Besides, the EC50 with Hepatitis C virus [2] was greater than 9 µM.
For the compound `O=C(N[C@@H](Cc1ccc(O)cc1)C(=O)N1CCOCC1)c1ccc2c(c1)nc(-c1ccoc1)n2C1CCCCC1`, the IC50 in data set [1] was 9.5 µM.
Compound `O=C(N[C@@H](Cc1c[nH]c2ccc(O)cc12)c1cscn1)c1ccc2c(c1)nc(-c1ccoc1)n2C1CCCCC1` showed an IC50 in data set [1] of 0.3 µM. In the data set on Enterovirus C, the inhibition is less than 50%. Further, in the data set on Hepatitis C virus [2], the EC50 was 1.7 µM. Besides, the logD in [3] was determined as 3.8. Moreover, in the data set listed under Bos taurus, the outcome was Active.
As to `O=C(N[C@@H](Cc1ccc(O)cc1)C(=O)NCc1ccncc1)c1ccc2c(c1)nc(-c1ccoc1)n2C1CCCCC1`, it took 3.7 µM to reach half-maximal inhibition in data set [1] (IC50). This compound also displayed an EC50 in the data set on Hepatitis C virus [2] greater than 9 µM.
In data set [1], `NC(=O)[C@H](Cc1ccc(O)cc1)NC(=O)c1ccc2c(c1)nc(-c1ccoc1)n2C1CCCCC1` showed an IC50 of 0.8 µM. In the data set on Hepatitis C virus [2], this compound displayed an EC50 of 13 µM. In data set [3], this compound gave a logD of 3.1.
In turn, `Cc1nc([C@H](Cc2ccc(O)cc2)NC(=O)c2ccc3c(c2)nc(-c2ccoc2)n3C2CCCCC2)cs1` yielded an IC50 in data set [1] of 3.3 µM. Further, the inhibition in the data set on Enterovirus C is less than 50%. In the data set on Hepatitis C virus [2], this compound yielded a 50% effective concentration (EC50) of 7.4 µM. Besides, in the data set listed under Bos taurus, the outcome was Active.
For `O=C(N[C@@H](Cc1c[nH]c2ccc(O)cc12)C(=O)O)c1ccc2c(c1)nc(-c1ccoc1)n2C1CCCCC1`, half-maximal inhibition in [1] (IC50) was put at 0.05 µM. For the same compound, 74 µM produced 37% inhibition in the data set on Hepatitis C virus [4]. Moreover, the solubility in [5] was greater than 0.85 mg/mL. In the data set with Hepatitis C virus [2], this compound registered an EC50 greater than 74 µM. Besides, in [3], the logD is 0.45.
`COC(=O)[C@H](Cc1c[nH]c2ccc(O)cc12)NC(=O)c1ccc2c(c1)nc(-c1ccoc1)n2C1CCCCC1`: half-maximal inhibition in [1] (IC50) was put at 0.38 µM. Moreover, the Activity entry in [6] is recorded as “Toxic”. The compound also yielded an inhibition at 3.4 µM in the data set on Hepatitis C virus [7] of 30%.
In the case of `CN(C)c1nc([C@H](Cc2c[nH]c3ccc(O)cc23)NC(=O)c2ccc3c(c2)nc(-c2ccoc2)n3C2CCCCC2)cs1`, in data set [1], 0.9 µM corresponded to half-maximal inhibition (IC50). The inhibition in the data set on Enterovirus C is less than 50%. Moreover, the response in the data set on Hepatitis C virus [2] was half-maximal at 3.7 µM (EC50). Also, the result in the data set listed under Bos taurus was Active.
In [1], `COc1ccc(CCNC(=O)c2ccc3c(c2)nc(-c2ccccn2)n3C2CCCCC2)cc1OC` gave an IC50 of 12 µM.
For the compound `O=C(N[C@@H](Cc1ccc(O)cc1)c1cscn1)c1ccc2c(c1)nc(-c1ccoc1)n2C1CCCCC1`, the IC50 in [1] worked out at 6.6 µM. Moreover, the inhibition in the data set with Enterovirus C is less than 50%. In addition, the EC50 in the data set with Hepatitis C virus [2] is 4.3 µM. The outcome in the data set listed under Bos taurus was Active.
On to `CC(C)[C@H](Cc1ccc(O)cc1)NC(=O)c1ccc2c(c1)nc(-c1ccoc1)n2C1CCCCC1`, for which inhibition in [1] was half-maximal at 4.3 µM (IC50). The same compound had a 50% effective concentration (EC50) with Hepatitis C virus [2] of 3.5 µM. Also, the log distribution coefficient (logD) in data set [3] worked out at 3.4.
`CC(=O)Nc1nc([C@H](Cc2c[nH]c3ccc(O)cc23)NC(=O)c2ccc3c(c2)nc(-c2ccoc2)n3C2CCCCC2)cs1` gave a 50% inhibitory concentration (IC50) in data set [1] of 0.55 µM. In the data set with Enterovirus C, this compound yielded an inhibition of less than 50%. The EC50 in the data set on Hepatitis C virus [2] worked out at 5.8 µM. In addition, the outcome in the data set listed under Bos taurus was Active.
With `O=C(N[C@@H](Cc1ccc(O)cc1)C(=O)NCCN1CCOCC1)c1ccc2c(c1)nc(-c1ccoc1)n2C1CCCCC1`, 3.2 µM corresponded to half-maximal inhibition in [1] (IC50). Moreover, the half-maximal effective concentration (EC50) in the data set on Hepatitis C virus [2] was greater than 13 µM.
In [1], `CN(C)C(=O)[C@H](Cc1ccc(O)cc1)NC(=O)c1ccc2c(c1)nc(-c1ccoc1)n2C1CCCCC1` had an IC50 of 4.9 µM.
`Cn1cc(C[C@H](NC(=O)c2ccc3c(c2)nc(-c2ccoc2)n3C2CCCCC2)c2csc(N)n2)c2cc(O)ccc21`: half-maximal inhibition in data set [1] (IC50) required 0.9 µM. This compound also came in with an inhibition with Enterovirus C of less than 50%. The same compound showed an EC50 in the data set with Hepatitis C virus [2] of 3.4 µM. Further, the outcome in the data set filed under Bos taurus was Active.
For `Nc1nc([C@H](Cc2c[nH]c3ccc(O)cc23)NC(=O)c2ccc3c(c2)nc(-c2ccoc2)n3C2CCCCC2)cs1`, the concentration for half-maximal inhibition (IC50) in [1] worked out at 0.19 µM. For the same compound, in the data set on Enterovirus C, the inhibition is less than 50%. The same compound came in with an EC50 in the data set with Hepatitis C virus [2] of 5.7 µM. Also, the result in the data set filed under Bos taurus was Active.
On to `Nc1nc([C@H](Cc2ccc(O)cc2)NC(=O)c2ccc3c(c2)nc(-c2ccoc2)n3C2CCCCC2)cs1`, for which half-maximal inhibition in data set [1] (IC50) required 1.3 µM. Moreover, the inhibition with Enterovirus C is less than 50%. Also, the outcome in the data set listed under Bos taurus was Active.
For the compound `CN(C)CCCNC(=O)[C@H](Cc1ccc(O)cc1)NC(=O)c1ccc2c(c1)nc(-c1ccoc1)n2C1CCCCC1`, the IC50 in [1] came out at 1.9 µM.
In [1], `O=C(O)c1ccc2c(c1)nc(-c1ccoc1)n2C1CCCCC1` yielded a half-inhibitory concentration (IC50) of 1.6 µM.
Compound `NC(=O)[C@H](Cc1c[nH]c2ccc(O)cc12)NC(=O)c1ccc2c(c1)nc(-c1ccoc1)n2C1CCCCC1` returned an IC50 in data set [1] of 0.22 µM. In addition, it took 8 µM to reach a half-maximal effect in the data set on Hepatitis C virus [2] (EC50).
With `CC(=O)Nc1nc([C@H](Cc2ccc(O)cc2)NC(=O)c2ccc3c(c2)nc(-c2ccoc2)n3C2CCCCC2)c[nH]1`, in data set [1], 4.2 µM corresponded to half-maximal inhibition (IC50). Besides, in the data set with Enterovirus C, the inhibition is less than 50%. The result in the data set filed under Bos taurus was Active.
`CNc1nc([C@H](Cc2c[nH]c3ccc(O)cc23)NC(=O)c2ccc3c(c2)nc(-c2ccoc2)n3C2CCCCC2)cs1` yielded an IC50 in data set [1] of 0.5 µM. The same compound came in with an inhibition with Enterovirus C of less than 50%. Further, in the data set on Hepatitis C virus [2], the EC50 worked out at 3 µM. The outcome in the data set filed under Bos taurus was Active.
For `O=C(O)COc1ccc2[nH]cc(C[C@H](NC(=O)c3ccc4c(c3)nc(-c3ccoc3)n4C3CCCCC3)C(=O)O)c2c1`, the IC50 in data set [1] was found to be 0.027 µM. This compound registered a solubility in [5] greater than 0.85 mg/mL. This compound displayed an EC50 in the data set with Hepatitis C virus [2] of 64 µM. Moreover, in data set [3], the log distribution coefficient (logD) is -1.6.
The compound `CN(C)CCNC(=O)[C@H](Cc1ccc(O)cc1)NC(=O)c1ccc2c(c1)nc(-c1ccoc1)n2C1CCCCC1` displayed an IC50 in data set [1] of 2.1 µM.
Turning to `O=C(N[C@@H](Cc1ccc(O)cc1)C(=O)O)c1ccc2c(c1)nc(-c1ccoc1)n2C1CCCCC1`, in data set [1], inhibition was half-maximal at 0.5 µM (IC50). The Activity result in data set [6] is reported as “Not Active”. The compound also gave a concentration giving a half-maximal response (EC50) with Hepatitis C virus [2] of 48 µM.
On to `CN(C)c1nc([C@H](Cc2ccc(O)cc2)NC(=O)c2ccc3c(c2)nc(-c2ccoc2)n3C2CCCCC2)cs1`, for which the concentration for half-maximal inhibition (IC50) in data set [1] is 5.1 µM. Further, in the data set with Enterovirus C, the inhibition is less than 50%. For the same compound, it took 8.3 µM to reach a half-maximal effect in the data set with Hepatitis C virus [2] (EC50). In the data set filed under Bos taurus, the outcome was Active.
In data set [1], `Cc1nc([C@H](Cc2c[nH]c3ccc(O)cc23)NC(=O)c2ccc3c(c2)nc(-c2ccoc2)n3C2CCCCC2)cs1` displayed a concentration for half-maximal inhibition (IC50) of 0.3 µM. The solubility in data set [5] was less than 0.0001 mg/mL. Moreover, the inhibition in the data set on Enterovirus C was less than 50%. The same compound showed an EC50 in the data set on Hepatitis C virus [2] of 2.4 µM. For the same compound, in data set [3], the logD was found to be 4.6. The outcome in the data set filed under Bos taurus was Active.
